The source of these data is ChEMBL document CHEMBL4765395, “Design, diversity-oriented synthesis and biological evaluation of novel heterocycle derivatives as non-nucleoside HBV capsid protein inhibitors” (Eur J Med Chem, 2020).

Each structure is given as a SMILES string. Active and inactive are the calls of the source. The calls are words filed in the database; no cut-off is given here.

The nature of series [1]: Selectivity index, ratio of CC50 for human HepG2.2.15 cells to IC50 for antiviral activity against HBV infected in human HepG2.2.15 cells assessed as reduction in HBsAg secretion. Particulars: read-out: Ratio CC50/IC50. The series is classed as toxicity, cell-based.
Series [2] can be described thus: Selectivity index, ratio of CC50 for human HepG2.2.15 cells to IC50 for antiviral activity against HBV infected in human HepG2.2.15 cells assessed as reduction in intracellular viral DNA level. The series is classed as toxicity, cell-based. Particulars: read-out: Ratio CC50/IC50.
Series [3] is described as follows: Selectivity index, ratio of CC50 for human HepG2.2.15 cells to IC50 for antiviral activity against HBV infected in human HepG2.2.15 cells assessed as reduction in HBeAg secretion. Particulars: read-out: Ratio CC50/IC50. The series is classed as toxicity, cell-based.
A short description of series [4]: Cytotoxicity against human HepG2.2.15 cells assessed as reduction in cell viability incubated for 4 days prior to compound washout followed by compound addition and measured after 4 days by CCK8 assay. The series is classed as cell-based, HepG2 2.2.15. Particulars: time 8 day. In outline:
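Cytotoxicity in HepG2.2.15 cells was measured with five doses (100, 20, 4, 0.8, 0.16 µM) over 8 days, with medium changed on day 4. CCK-8 (10%) was added 0.5 h before the end, OD was read at 450/630 nm, and CC50 is the concentration killing 50% of cells against untreated controls.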

Series [5] concerns HepG2 2.2.15. The series can be described thus: Cytotoxicity against human HepG2.2.15 cells assessed as reduction in cell viability at 20 uM incubated for 4 days prior to compound washout followed by compound addition and measured after 4 days by CCK8 assay relative to control. The series is classed as cell-based. Particulars: hepg2 2.2.15, 192 h, time 8 day.
For series [6], the system named is Hepatitis B virus. The series can be described thus: Antiviral activity against HBV infected in human HepG2.2.15 cells assessed as […] incubated for 4 days prior to compound washout followed by compound addition and measured after 4 days by fluorogenic probe based RT-qPCR analysis. The series is classed as functional, organism-based. (In general: Real-time PCR tracks product formation cycle by cycle.)

The test system of series [7] is Hepatitis B virus. The experiment in a line: Antiviral activity against HBV infected in human HepG2.2.15 cells assessed as reduction in intracellular viral DNA level at 20 uM incubated for 4 days prior to compound washout followed by compound addition and measured after 4 days by fluorogenic probe based RT-qPCR analysis relative to control. The series is classed as functional.

For series [8], the system named is Hepatitis B virus. The experiment in a line: Antiviral activity against HBV infected in human HepG2.2.15 cells assessed as reduction in HBeAg secretion incubated for 4 days prior to compound washout followed by compound addition and measured after 4 days by ELISA. The series is classed as functional, organism-based. In outline: (§1)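 Five doses (100, 20, 4, 0.8, 0.16 µM) were added in triplicate to HepG2.2.15 cultures for 8 days, with fresh medium on day 4 and untreated controls. Day-8 supernatants were assayed for HBsAg and HBeAg by ELISA kit with absorbance read-out. IC50 is the concentration giving 50% inhibition of antigen secretion.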
(In general: In an ELISA, binding on a coated surface is turned into a signal by an enzyme label.)

For series [9], the system named is Hepatitis B virus. The series can be described thus: Antiviral activity against HBV infected in human HepG2.2.15 cells assessed as reduction in HBsAg secretion incubated for 4 days prior to compound washout followed by compound addition and measured after 4 days by ELISA. The series is classed as functional, organism-based. In outline: as §1
Series [10] deals with HepG2 2.2.15. The experiment in a line: Cytotoxicity against human HepG2.2.15 cells assessed as reduction in cell viability at 50 uM incubated for 4 days prior to compound washout followed by compound addition and measured after 4 days by CCK8 assay relative to control. The series is classed as cell-based. The note with it: hepg2 2.2.15, 192 h, time 8 day. (In general: Tetrazolium assays rely on reduction of a dye to a coloured formazan, in cell work by metabolically active cells.)

Series [11] has as its system Hepatitis B virus. The experiment in a line: Antiviral activity against HBV infected in human HepG2.2.15 cells assessed as reduction in intracellular viral DNA level at 50 uM incubated for 4 days prior to compound washout followed by compound addition and measured after 4 days by fluorogenic probe based RT-qPCR analysis relative to control. The series is classed as functional. Particulars: for inhibition at 50 µM: HepG2.2.15, 192 h, time 8 day.

Series [12] deals with Hepatitis B virus. The experiment in a line: Antiviral activity against HBV infected in human HepG2.2.15 cells assessed as […] at 100 uM incubated for 4 days prior to compound washout followed by compound addition and measured after 4 days by fluorogenic probe based RT-qPCR analysis relative to control. The series is classed as functional. The note with it: for inhibition at 100 µM: HepG2.2.15, 192 h, time 8 day.

For series [13], the system named is HepG2 2.2.15. The experiment in a line: Cytotoxicity against human HepG2.2.15 cells assessed as reduction in cell viability at 100 uM incubated for 4 days prior to compound washout followed by compound addition and measured after 4 days by CCK8 assay relative to control. The series is classed as cell-based. Particulars: hepg2 2.2.15, 192 h, time 8 day. In outline:
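Three wells of 4000 HepG2.2.15 cells per well received a single 100 µM concentration for 8 days, with medium replaced on day 4. CCK-8 (10%) was added 0.5 h before the end, and OD was read at 450 and 630 nm. Percent cell death was calculated against untreated cells.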

In series [14] the test system is Hepatitis B virus. The series can be described thus: Binding affinity to recombinant HBV capsid protein assessed as response value at 25 uM by surface plasmon resonance analysis (reference value: 14.56). In outline:
(§2)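 Recombinant HBV capsid protein purified and amine-coupled to a CM5 sensor chip. Six doses of test compound run with running buffer containing 5% DMSO, plus eight solvent-calibration solutions and 50% DMSO solution. Samples centrifuged 15 min before loading. PBS and NaAc-HAc buffers used. Binding read as SPR response.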

For series [15], the system named is Hepatitis B virus. The experiment in a line: Binding affinity to recombinant HBV capsid protein assessed as response value at 12.5 uM by surface plasmon resonance analysis (reference value: 14.56). In outline: as §2
In series [16] the test system is Hepatitis B virus. The series can be described thus: (§3) Binding affinity to recombinant HBV capsid protein by surface plasmon resonance analysis. In outline: as §2
A short description of series [17]: as §3. Also noted: species or system Hepatitis B virus. In outline:
as §2

The test system of series [18] is Hepatitis B virus. The experiment in a line: Binding affinity to recombinant HBV capsid protein assessed as response value at 100 uM by surface plasmon resonance analysis (reference value: 14.56). In outline:
as §2

Series [19] has as its system Hepatitis B virus. The series can be described thus: Binding affinity to recombinant HBV capsid protein assessed as response value at 50 uM by surface plasmon resonance analysis (reference value: 14.56). In outline:
as §2

For series [20], the system named is Hepatitis B virus. The experiment in a line: Antiviral activity against HBV infected in human HepG2.2.15 cells assessed as reduction in intracellular viral DNA level incubated for 8 days by fluorogenic probe based RT-qPCR analysis. The note with it: HepG2.2.15, 192 h.
In series [21] the test system is Hepatitis B virus. The series can be described thus: Binding affinity to recombinant HBV capsid protein assessed as response value at 6.25 uM by surface plasmon resonance analysis (reference value: 14.56). In outline: as §2
The nature of series [22]: Cytotoxicity against human HepG2.2.15 cells assessed as reduction in cell viability incubated for 4 days prior to compound washout followed by compound addition and measured after 4 days by […]. The series is classed as cell-based, HepG2 2.2.15. The note with it: time 8 day.
The test system of series [23] is Hepatitis B virus. The experiment in a line: Binding affinity to recombinant HBV capsid protein assessed as response value at 22.2 uM by surface plasmon resonance analysis (reference value: 11.31). In outline:
as §2

Series [24] relates to Hepatitis B virus. The series can be described thus: Binding affinity to recombinant HBV capsid protein assessed as response value at 6.6 uM by surface plasmon resonance analysis (reference value: 11.31). In outline:
as §2

The test system of series [25] is Hepatitis B virus. The series can be described thus: Binding affinity to recombinant HBV capsid protein assessed as response value at 9.9 uM by surface plasmon resonance analysis (reference value: 11.31). In outline:
as §2

In series [26] the test system is Hepatitis B virus. The series can be described thus: Binding affinity to recombinant HBV capsid protein assessed as response value at 14.8 uM by surface plasmon resonance analysis (reference value: 11.31). In outline:
as §2

Take `CC(C)Cc1nc(-c2ccncc2)sc1C(=O)NCc1ccc(F)cc1`: the selectivity ratio in series [1] is more than 26.3; in series [2], more than 2.5; in [3], more than 1.6. Moreover, the CC50 at 192 h in series [4] was more than 100 µM. For the same compound, in series [5], the Activity was 35.8%. The figures for the 50% inhibitory concentration (IC50) in series [6], in series [8] and in series [9] were 40.5 µM, 62.3 µM and 3.8 µM, respectively. The inhibition at 20 µM in series [7] (HepG2.2.15, 192 h, time 8 day) came out at 57.8%.

For the compound `CCOC(=O)c1cnc(-c2ccccc2)nc1CC(C)C`, in series [10], the Activity entry was “Non-Toxic”. In addition, the inhibition at 50 µM in [11] is 37.3%.

Regarding `CC(C)Cc1nc(-c2cccc(F)c2)ncc1C(=O)NCc1ccc(F)cc1`, the Activity result in series [10] is reported as “Non-Toxic”. Besides, in [11], the inhibition at 50 µM is 35.6%.

For the compound `O=C(NCc1ccc(F)cc1)c1ccc(-c2ccccc2)nc1-c1ccccc1`, in [10], the Activity amounted to 4.4%. For the same compound, in [11] (time 8.0 day), the inhibition entry is “inactive”.

With `Nc1ccn([C@@H]2CS[C@H](CO)O2)c(=O)n1` [LAMIVUDINE], the selectivity ratio in [2] is more than 167. In series [4], the CC50 at 192 h is more than 100 µM. Moreover, the IC50 in series [6] was 0.6 µM; in [8], more than 100 µM; in [9], more than 100 µM. Also, the inhibition at 100 µM in series [12] is 87.9%. Moreover, the Activity in [13] worked out at 12.7%.

For `CC(C)Cc1sc(-c2nccs2)nc1C(=O)NCc1ccc(F)cc1`, the selectivity ratio in series [1] came out at 1.9; in series [2], 25.7; in series [3] it was 1.9. Moreover, the Activity in [14] is 38.4 RU; in series [15], 23.9 RU; in series [16], “Dose-dependent effect”; in series [18] it was 63.5 RU; in series [19], 41.4 RU; in [21] it was 17.7 RU. In series [13], the Activity is 98.8%. Besides, the CC50 at 192 h was 59.2 µM in [4] and 50.4 µM in series [22]. Besides, the IC50 stood at 2.3 µM in series [6], 31.7 µM in series [8], 1.33 µM in [20] and 31.7 µM in [9]. Moreover, the inhibition at 100 µM in series [12] is 97.3%. Also, the dissociation constant Kd in series [17] is 50.6 µM.

For `CC(C)Cc1nc(-c2cccs2)sc1C(=O)NCc1ccc(F)cc1`, in [5], the Activity is recorded as 17.8%. Further, the inhibition entry in [7] (time 8.0 day) is “inactive”.

Turning to `CC(C)Cc1nc(-c2cccc(F)c2)ncc1C(=O)O`, the selectivity ratio is more than 10.1 in series [2] and more than 10.3 in series [3]. The CC50 at 192 h in series [4] was more than 100 µM. In addition, the IC50 in [6] was 9.9 µM; in [8] it was 9.7 µM; in series [9], more than 100 µM. Further, the Activity result in [10] is “Non-Toxic”. In series [11], the inhibition at 50 µM was 54.2%.

For `O=C(NCc1ccc(F)cc1F)c1cn(-c2nccs2)nc1NCc1ccccc1`, the inhibition at 100 µM in [12] is 32.9%. The Activity in series [13] is reported as 16.9%.

For `CCOC(=O)c1cn(-c2cccc(F)c2)nc1NCc1ccccc1`, the inhibition at 100 µM in [12] turned out to be 14.6%. Also, the Activity entry in [13] is “Non-Toxic”.

Turning to `CC(C)Cc1sc(-c2nccs2)nc1C(=O)Nc1ccc(F)cc1`, the selectivity ratio is less than 0.8 in series [1], 36.7 in series [2] and less than 0.8 in series [3]. For the same compound, the Activity is 26.4 RU in [23]; 15.4 RU in [24]; “Dose-dependent effect” in series [16]; 18.8 RU in series [25]; “Non-Toxic” in series [13]; 20.6 RU in series [26]. Also, the 50% cytotoxic concentration (CC50) at 192 h in series [4] turned out to be 80.8 µM. Besides, the results for the concentration for half-maximal inhibition (IC50) in series [6], in series [8] and in series [9] were 2.2 µM, more than 100 µM and more than 100 µM, respectively. Moreover, in series [12], the inhibition at 100 µM was found to be 89.8%. Besides, the dissociation constant Kd in series [17] was 60 µM.

Regarding `CCOC(=O)c1cnc(-c2cccc(F)c2)nc1CC(C)C`, in series [10], the Activity entry is recorded as “Non-Toxic”. In addition, the inhibition at 50 µM in [11] came out at 46.3%.

In the case of `CCOC(=O)c1cn(-c2cccc(F)c2)nc1SC1CCCCC1`, in [12] (time 8.0 day), the inhibition entry is “inactive”. The Activity in [13] is 18.1%.

What is called CC50 is the concentration giving 50% cytotoxicity. In general, IC50 refers to the midpoint of a concentration-inhibition curve. The term inhibition denotes the relative decrease from the control value, in per cent. Usually Kd stands for the concentration at which binding is half-saturated.
